{"data": "Measured values of several laboratories", "target": "Eukaryotic elongation factor 2 kinase (EEF2K, Homo sapiens, UniProt O00418)", "note": "Protocols differ between the studies behind these lines."}
{"Structure (SMILES)": "C=CC(=O)Nc1cc(Nc2nccc(Nc3cc(Cl)c(F)cc3C(C)(C)O)n2)c(OC)cc1N1CC[C@@H](N(C)C)C1", "effect on": "enzyme activity", "mode": "inhibitor", "tested at": "1 µM", "endpoint": "inhibition", "result": "11%"}
{"Structure (SMILES)": "CC(C)(C)C(=O)c1sc(NC2CCCCC2)nc1N", "effect on": "enzyme activity", "mode": "inhibitor", "tested at": "10 µM", "endpoint": "remaining activity", "result": "111%"}
{"Structure (SMILES)": "CC(C)c1ccc(NC(=O)c2cccs2)c(-c2nc3ccccc3[nH]c2=O)c1", "effect on": "enzyme activity", "mode": "inhibitor", "tested at": "1 µM", "endpoint": "activity vs control", "result": "113%"}
{"Structure (SMILES)": "CC(C)(C)c1nc(-c2cccc(NS(=O)(=O)c3c(F)cccc3F)c2F)c(-c2ccnc(N)n2)s1", "effect on": "enzyme activity", "mode": "inhibitor", "technique": "radiometric", "tested at": "1 µM", "endpoint": "remaining activity", "result": "93%"}
{"Structure (SMILES)": "Cc1ccc(Nc2nccc(N(C)c3ccc4c(C)n(C)nc4c3)n2)cc1S(N)(=O)=O", "effect on": "enzyme activity", "mode": "inhibitor", "tested at": "0.3 µM", "endpoint": "inhibition", "result": "-7%"}
{"Structure (SMILES)": "COc1cc2ncnc(Nc3ccc(Oc4ccccc4)c(C)c3C)c2cc1OC", "effect on": "enzyme activity", "mode": "inhibitor", "tested at": "1 µM", "endpoint": "inhibition", "result": "1%"}
{"Structure (SMILES)": "COc1cc(Nc2cnc(C#N)c(O[C@H](C)CN(C)C)n2)ncc1-c1cnn(C)c1", "effect on": "enzyme activity", "mode": "inhibitor", "technique": "radiometric", "tested at": "1 µM", "endpoint": "remaining activity", "result": "94%"}
{"Structure (SMILES)": "N#CC1c2c([nH]c3c(Cl)c(Cl)ccc23)C(=O)NC12CCCCC2 (racemic)", "effect on": "thermal stability", "technique": "DSF", "tested at": "10 µM", "endpoint": "ΔTm", "result": "-0.1 °C"}
{"Structure (SMILES)": "CCCS(=O)(=O)Nc1ccc(F)c(C(=O)c2c[nH]c3ncc(-c4ccc(Cl)cc4)cc23)c1F", "effect on": "enzyme activity", "mode": "inhibitor", "tested at": "1 µM", "endpoint": "inhibition", "result": "< 10%"}
{"Structure (SMILES)": "Oc1cccc(-c2nc(N3CCOCC3)c3oc4ncccc4c3n2)c1", "effect on": "enzyme activity", "mode": "inhibitor", "tested at": "10 µM", "endpoint": "remaining activity", "result": "99%"}
{"Structure (SMILES)": "CN1CC(Oc2cnc(C#N)cc2-c2ccn3nc(NC(=O)C4CC4)cc3c2)C1", "effect on": "enzyme activity", "mode": "inhibitor", "tested at": "1 µM", "endpoint": "inhibition", "result": "9%"}
{"Structure (SMILES)": "Cn1c2c(c3ccc(Cl)c(Cl)c31)C(C#N)C1(CCOCC1)NC2=O (centres unmarked)", "effect on": "thermal stability", "technique": "DSF", "tested at": "10 µM", "endpoint": "ΔTm", "result": "-0.2 °C"}
{"Structure (SMILES)": "CCCOc1ccc(OC)c(F)c1C(=O)c1ccc(C(=O)N[C@@H]2CNC[C@H]2NC(=O)c2ccc3[nH]ncc3c2)cc1", "effect on": "enzyme activity", "mode": "inhibitor", "tested at": "10 µM", "endpoint": "remaining activity", "result": "128%"}
{"Structure (SMILES)": "CCN1CCC2(CC1)NC(=O)c1c(c3ccc(Cl)c(Cl)c3n1C)C2C#N (racemic)", "effect on": "thermal stability", "technique": "DSF", "tested at": "10 µM", "endpoint": "ΔTm", "result": "0 °C"}
{"Structure (SMILES)": "CNC(=O)c1cc(Oc2ccc(NC(=O)Nc3ccc(Cl)c(C(F)(F)F)c3)cc2)ccn1", "effect on": "enzyme activity", "mode": "inhibitor", "tested at": "0.3 µM", "endpoint": "inhibition", "result": "-6%"}
{"Structure (SMILES)": "CCN1CCN(Cc2ccc(NC(=O)c3ccc(C)c(/C=C/c4cnc5[nH]ccc5c4OC)c3)cc2C(F)(F)F)CC1", "effect on": "target engagement in cells", "mode": "inhibitor", "technique": "chemoproteomics", "cells": "A-375", "tested at": "0.5 µM", "endpoint": "inhibition", "result": "-21.7%"}
{"Structure (SMILES)": "CCN(CC)CCNC(=O)c1c(C)[nH]c(/C=C2\\C(=O)Nc3ccc(F)cc32)c1C", "effect on": "enzyme activity", "mode": "inhibitor", "tested at": "0.3 µM", "endpoint": "inhibition", "result": "-15%"}
{"Structure (SMILES)": "CCN1CCN(Cc2ccc(NC(=O)c3ccc(C)c(Oc4ccnc5[nH]ccc45)c3)cc2C(F)(F)F)CC1", "effect on": "target engagement in cells", "mode": "inhibitor", "technique": "chemoproteomics", "cells": "A-375", "tested at": "5 µM", "endpoint": "inhibition", "result": "-27.8%"}
{"Structure (SMILES)": "Nc1nc(NC2CCCCC2)sc1C(=O)c1ccccc1", "effect on": "enzyme activity", "mode": "inhibitor", "tested at": "10 µM", "endpoint": "remaining activity", "result": "89%"}
{"Structure (SMILES)": "Cn1c2c(c3ccc(Cl)c(Cl)c31)C(C#N)C1(CCNCC1)NC2=O (racemic)", "effect on": "thermal stability", "technique": "DSF", "tested at": "10 µM", "endpoint": "ΔTm", "result": "0 °C"}
{"Structure (SMILES)": "FC(F)c1nc2ccccc2n1-c1nc(N2CCOCC2)nc(N2CCOCC2)n1", "effect on": "enzyme activity", "mode": "inhibitor", "tested at": "10 µM", "endpoint": "remaining activity", "result": "96%"}
{"Structure (SMILES)": "Cn1c2c(c3ccccc31)C(C#N)C(C)(C)NC2=O (centres unmarked)", "effect on": "thermal stability", "technique": "DSF", "tested at": "10 µM", "endpoint": "ΔTm", "result": "0 °C"}
{"Structure (SMILES)": "FC(F)(F)Oc1cccc(-c2cnc3ccc(-c4ccncc4)nn23)c1", "effect on": "enzyme activity", "mode": "inhibitor", "technique": "radiometric", "tested at": "5 µM", "endpoint": "activity vs control", "result": "98%"}
